assay: lowest concentration at which glucose utilized was greater than or equal to 140% of control value tested in a glucose utilization L6 myocyte in vitro assay; type: functional, Rattus norvegicus
Outline: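 Differentiated rat L6 myotubes (day 11 or 13 after plating) exposed 20 h to compound in serum-free DMEM with 15 mM glucose and 1% final DMSO. Tested in quadruplicate at 3, 10, 30, 100, 300 µM. Glucose left in the medium read by glucose oxidase. Value is the lowest concentration giving at least 40% more utilization than control.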

SMILES	Lowest effective concentration for glucose utilization ≥140% of control
CC(=O)N(C[C@@H]1CN2C(=O)CC[C@]2(c2ccc(Cl)cc2)O1)c1ccc(Cl)cc1	>300 µM
OCc1cc(-c2ccc(Cl)c(Cl)c2)no1	30 µM
CC(C)(C)[C@]12CCC(=O)N1C[C@@H](COc1ccc(Cl)cc1)O2	>300 µM
CC(C)(C)[C@]12CCC(=O)N1C[C@H](COc1ccc(Cl)cc1)O2	>300 µM
CC(=O)N1CCS[C@@H]1c1ccc(Cl)cc1	>300 µM
CC(=O)N1C[C@H](COc2ccc(Cl)cc2)O[C@@H]1c1ccc(Cl)c(Cl)c1	30 µM
O=C1CC[C@]2(c3ccc(Cl)cc3)O[C@H](CO)CN12	>300 µM
O=C1CCC[C@]2(c3ccccc3)O[C@@H](COc3ccc(Cl)cc3)CN12	>300 µM
COCc1cc(-c2ccc(Cl)cc2)no1	100 µM
CC(C)(C)c1cc(CO)on1	>300 µM
CC1(C)C[C@]2(c3ccc(Cl)cc3)O[C@@H](COc3ccc(Cl)cc3)CN2C1=O	100 µM
OCc1cc(-c2ccccc2)no1	>300 µM
COC(=O)COC[C@@H]1CN2C(=O)CC[C@]2(c2ccc(Cl)cc2)O1	>300 µM
CC(C)C(=O)N1C[C@@H](COc2ccc(Cl)cc2)O[C@@H]1c1ccc(Cl)c(Cl)c1	30 µM
C=CCOC[C@@H]1CN2C(=O)CC[C@]2(c2ccc(Cl)cc2)O1	>300 µM
O=C1CC[C@]2(c3ccc(Cl)c(Cl)c3)O[C@H](CSc3ccc(Cl)cc3)CN12	100 µM
O=C1CC[C@]2(c3ccc(Cl)c(Cl)c3)O[C@@H](COc3ccc(Cl)cc3)CN12	30 µM
O=C1CC[C@]2(c3ccc(Cl)c(C(F)(F)F)c3)O[C@@H](COc3ccc(Cl)cc3)CN12	300 µM
O=C1CC[C@]2(c3ccncc3)O[C@@H](COc3ccc(Cl)cc3)CN12	100 µM
CC(=O)N1C[C@@H](COc2ccc(Cl)cc2)O[C@@H]1c1ccc(Cl)cc1	100 µM
CC(=O)N1C[C@@H](COc2ccc(Cl)cc2)O[C@@H]1c1ccc(Cl)c(C(F)(F)F)c1	30 µM
O=C1CCC[C@]2(c3ccc(Cl)cc3)SCCN12	>300 µM
O=C(c1ccccc1)N1C[C@H](COc2ccc(Cl)cc2)O[C@@H]1c1ccc(Cl)c(Cl)c1	300 µM
O=C1CC[C@]2(c3cccc4ccccc34)O[C@H](COc3ccc(Cl)cc3)CN12	>300 µM

SMILES	Lowest effective concentration for glucose utilization ≥140% of control
OCc1cc(-c2ccc(Cl)cc2Cl)no1	300 µM
O=C1CC[C@]2(c3ccc(-c4ccccc4)cc3)O[C@@H](COc3ccc(Cl)cc3)CN12	>300 µM
O=C(Nc1ccccc1)N1C[C@H](COc2ccc(Cl)cc2)O[C@@H]1c1ccc(Cl)c(Cl)c1	30 µM
COc1ccc([C@H]2O[C@@H](COc3ccc(Cl)cc3)CN2C(C)=O)cc1	>300 µM
O=C1CC[C@]2(c3ccc(Cl)cc3)O[C@H](COCCO)CN12	>300 µM
O=C1CC[C@]2(c3ccccc3)OC[C@@H](O)CN12	>300 µM
CC1(C)C[C@]2(c3ccc(Oc4ccccc4)cc3)O[C@H](COc3ccc(Cl)cc3)CN2C1=O	30 µM
O=C1CC[C@]2(c3ccncc3)O[C@H](COc3ccc(Cl)cc3)CN12	30 µM
C/N=C(\S)N1CCS[C@@H]1c1ccc(Cl)cc1	300 µM
CS(=O)(=O)N1C[C@@H](COc2ccc(Cl)cc2)O[C@@H]1c1ccc(Cl)c(Cl)c1	30 µM
Clc1ccc(OCc2cc(-c3ccc(Cl)cc3)no2)cc1	>300 µM
COC(=O)c1cc(CO)on1	>300 µM
Cc1cc(CO)on1	>300 µM
O=C1CCC[C@]2(c3ccc(Oc4ccccc4)cc3)O[C@H](COc3ccc(Cl)cc3)CN12	100 µM
CNC(=O)N1CCS[C@@H]1c1ccc(Cl)cc1	300 µM
O=C1CC[C@]2(c3ccc(F)cc3)O[C@@H](COc3ccc(Cl)cc3)CN12	>300 µM
O=C1CC[C@]2(c3ccc(Cl)cc3)O[C@@H](CCc3ccccc3)CN12	>300 µM
O=C1CC[C@]2(c3ccc(Cl)cc3)O[C@@H](CO)CN12	>300 µM
OCCc1cc(-c2ccc(Cl)cc2)no1	100 µM
O=C1CC[C@]2(c3ccc(Cl)c(Cl)c3)O[C@H](COc3ccc(Cl)cc3)CN12	10 µM
COc1ccc([C@]23CCC(=O)N2C[C@H](COc2ccc(Cl)cc2)O3)cc1	>300 µM
O=C(O)c1cc(CO)on1	>300 µM
O=C(Nc1ccccc1)N1C[C@@H](COc2ccc(Cl)cc2)O[C@@H]1c1ccc(Cl)c(Cl)c1	30 µM
O=C1CC[C@]2(c3ccc(Cl)c(C(F)(F)F)c3)O[C@H](COc3ccc(Cl)cc3)CN12	10 µM

SMILES	Lowest effective concentration for glucose utilization ≥140% of control
O=C1CC[C@]2(c3ccccc3)OC[C@H](O)CN12	>300 µM
CC(C)(C)OC[C@@H]1CN2C(=O)CC[C@]2(c2ccc(Cl)cc2)O1	300 µM
C/N=C(\S)N1CCO[C@@H]1c1ccc(Cl)cc1	>300 µM
OCc1cc(Cc2ccccc2)no1	>300 µM
CNC(=O)N1CCO[C@@H]1c1ccc(Cl)cc1	>300 µM
CC1(C)C[C@]2(c3ccc(Cl)cc3)O[C@H](COc3ccc(Cl)cc3)CN2C1=O	30 µM
COc1ccc([C@H]2O[C@H](COc3ccc(Cl)cc3)CN2C(C)=O)cc1	>300 µM
O=C1CC[C@]2(c3ccc4oc5ccccc5c4c3)O[C@@H](COc3ccc(Cl)cc3)CN12	>300 µM
CS(=O)(=O)N1CCS[C@@H]1c1ccc(Cl)cc1	300 µM
CC1(C)C[C@]2(c3ccc(Oc4ccccc4)cc3)OCCN2C1=O	10 µM
O=C1CC[C@]2(C3CCCCC3)O[C@@H](COc3ccc(Cl)cc3)CN12	>300 µM
CC(=O)c1cc(CO)on1	>300 µM
CC(C)(O)c1cc(-c2ccc(Cl)cc2)no1	100 µM
COC(=O)N1C[C@@H](COc2ccc(Cl)cc2)O[C@@H]1c1ccc(Cl)c(Cl)c1	300 µM
O=C1CC[C@]2(C3CCCCC3)O[C@H](COc3ccc(Cl)cc3)CN12	100 µM
O=C1CC[C@]2(c3ccc(Cl)c(Cl)c3)O[C@@H](CSc3ccc(Cl)cc3)CN12	100 µM
O=C1CC[C@]2(c3ccc(Cl)cc3)O[C@@H](CNc3ccc(Cl)cc3)CN12	>300 µM
O=C(c1ccccc1)N1C[C@@H](COc2ccc(Cl)cc2)O[C@@H]1c1ccc(Cl)c(Cl)c1	>300 µM
CC(=O)N1C[C@H](COc2ccc(Cl)cc2)O[C@@H]1c1ccc(Cl)c(C(F)(F)F)c1	30 µM
CC(=O)N1C[C@@H](COc2ccc(Cl)cc2)S[C@@H]1c1ccc(Cl)cc1	300 µM
C[C@]12CCC(=O)N1C[C@@H](COc1ccc(Cl)cc1)O2	>300 µM
CC(=O)N1C[C@H](COc2ccc(Cl)cc2)S[C@@H]1c1ccc(Cl)cc1	30 µM
O=C1CC[C@]2(c3ccc(Cl)cc3)O[C@H](CCc3ccccc3)CN12	>300 µM
O=C1CC[C@]2(c3cccnc3)O[C@@H](COc3ccc(Cl)cc3)CN12	300 µM
